The target in experiment [1] is Telomerase reverse transcriptase (Homo sapiens) (UniProt O14746). Briefly: Inhibition of human telomerase by TRAP assay. In a few lines:
(§1)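 Cell-free modified TRAP assay using TSG4 primer and HeLa cell extract in TRAP buffer (20 mM Tris-HCl pH 8.3, 1.5 mM MgCl2, 68 mM KCl, 0.05% Tween 20, 1 mM EGTA). Compounds (2–20 µM) preincubated with primer for 2 h at 30 °C before extract was added. A 130-bp internal standard controls PCR efficiency. Percent inhibition from at least three independent experiments.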

Experiment [2] has the same target. Briefly: Inhibition of human telomerase at 2 uM by TRAP assay. In a few lines:
as §1

Calls of active or inactive are those of the source. The calls are words filed in the database; no cut-off is given here.

Sequence of Telomerase reverse transcriptase (Homo sapiens) (O14746 whole entry): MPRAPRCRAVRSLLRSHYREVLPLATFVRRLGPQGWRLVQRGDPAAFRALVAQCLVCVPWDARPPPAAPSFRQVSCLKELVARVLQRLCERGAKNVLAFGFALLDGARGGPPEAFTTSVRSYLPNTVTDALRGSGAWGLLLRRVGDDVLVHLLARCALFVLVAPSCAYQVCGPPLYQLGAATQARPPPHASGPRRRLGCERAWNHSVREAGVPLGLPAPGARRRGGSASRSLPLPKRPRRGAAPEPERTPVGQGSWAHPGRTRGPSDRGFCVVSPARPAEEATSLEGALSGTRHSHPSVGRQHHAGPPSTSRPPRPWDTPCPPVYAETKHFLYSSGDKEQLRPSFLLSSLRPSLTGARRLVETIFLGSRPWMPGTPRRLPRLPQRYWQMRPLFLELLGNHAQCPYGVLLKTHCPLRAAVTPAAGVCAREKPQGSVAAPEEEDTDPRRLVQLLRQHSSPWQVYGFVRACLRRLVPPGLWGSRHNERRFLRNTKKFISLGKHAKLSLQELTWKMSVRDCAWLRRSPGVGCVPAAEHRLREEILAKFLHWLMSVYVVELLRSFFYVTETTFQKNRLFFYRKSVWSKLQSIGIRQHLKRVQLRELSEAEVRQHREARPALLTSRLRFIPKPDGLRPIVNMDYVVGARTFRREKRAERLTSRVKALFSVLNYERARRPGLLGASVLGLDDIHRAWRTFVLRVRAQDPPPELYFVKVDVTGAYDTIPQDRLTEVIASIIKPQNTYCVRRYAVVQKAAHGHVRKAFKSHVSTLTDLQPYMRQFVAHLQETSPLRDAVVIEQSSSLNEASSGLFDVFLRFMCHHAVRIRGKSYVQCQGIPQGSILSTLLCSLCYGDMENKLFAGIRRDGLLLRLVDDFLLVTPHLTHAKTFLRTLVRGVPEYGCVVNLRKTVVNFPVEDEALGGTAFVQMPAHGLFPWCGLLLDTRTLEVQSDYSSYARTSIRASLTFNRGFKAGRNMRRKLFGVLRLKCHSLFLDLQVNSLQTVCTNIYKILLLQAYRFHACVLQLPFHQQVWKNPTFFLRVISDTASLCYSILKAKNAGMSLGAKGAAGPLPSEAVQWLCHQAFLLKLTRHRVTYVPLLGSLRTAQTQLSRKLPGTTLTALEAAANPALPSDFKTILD

As for `CC(=O)NCCCNCCCCNCCN1C(=O)c2ccc3c4ccc5c6c(ccc(c7ccc(c2c37)C1=O)c64)C(=O)N(CCNCCCCNCCCNC(C)=O)C5=O`, the result in experiment [1] was Active.
With `NCCCNCCCCNCCN1C(=O)c2ccc3c4ccc5c6c(ccc(c7ccc(c2c37)C1=O)c64)C(=O)N(CCNCCCCNCCCN)C5=O`, in experiment [2], the inhibition (as a rule, how much of the control response was suppressed) worked out at 30%.

Values taken from ChEMBL document CHEMBL1143134, “The number and distances of positive charges of polyamine side chains in a series of perylene diimides significantly influence their ability to induce G-quadruplex structures and inhibit human telomerase” (Bioorg Med Chem, 2008).
